Screening results deposited in PubChem by several laboratories.
Only some compounds are listed: those with a hit (about 2.2% of all), similar ones and a draw of the others.
b-catenin transl = beta-catenin nuclear translocation modulation | HeLa beta-catenin nuclear translocation, immunofluorescence imaging | nuclear translocation activity, % at 5 µM | 0.3% of 190,000 active;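 active = nuclear translocation activity above 50% at 5 µM, with a well cell count of 50 or more; inconclusive = wells under 50 cells across six images, flagged as toxic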;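 note: per-cell ratio of nuclear to cytoplasmic median beta-catenin stain intensity; plate controls were DMSO negative control for no effect and GSK-3 inhibitor IX positive control for full effect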
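Technique: fluorescence imaging of beta-catenin antibody stain plus DAPI / Material: human HeLa cell line / Incubation: compound treatment 24 h, 37°C, 5% CO2 / Read-out basis: % activation of per-cell nuclear versus cytoplasmic median beta-catenin signal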
MT stabilize HCS = stabilizes microtubules in HeLa cells; HeLa tubulin immunostaining HCS, 24 h; share of cells brighter than vehicle mean+2SD; % tubulin-high responders, % at 10 µM; 0.83% of 200,000 active; AID 2205;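 active = plate Z-score above 3 for both tubulin-high and condensed-nucleus cell shares, with cell loss under 80%, at 10 µM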;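 note: anti alpha tubulin signal scored within the nucleus-defined area of each cell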
BaF3 parental = reduces parental Ba/F3 cell viability, JAK2V617F counter-screen | CellTiter-Glo ATP luminescence | inhibition, % at 5.6 µM | 1.1% of 220,000 active;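 active = inhibition above a per-campaign cutoff, the mean inhibition of all tested compounds plus 3 SD, cut at about 27% in these data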;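 note: 0% = DMSO wells and 100% = JAK Inhibitor I control wells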
APP transl inh = APP translation inhibition. SH-SY5Y APP 5'UTR-luciferase reporter, luminescence. inhibition, % at 2 µM. 0.82% of 190,000 active. AID 1285;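 active = inhibition above a set limit, derived from the sample mean plus 3 SD, cut at about 45% in these data; inconclusive = one replicate passes the limit while the other fails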
IEC-6 tox = counter-screen for KLF5 inhibitors: cytotoxicity in IEC-6 cells | IEC-6 cytotoxicity, luminescence viability | AID 1825 | inhibition, % at 5 µM | 0.78% of 290,000 active; in the data active = inhibition above about 22%;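 note: 0% = plate median of test compound wells and 100% = cytotoxic reference compound wells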
Ba/F3 V617F tox = lowers viability of Ba/F3 cells expressing EpoR and JAK2V617F | ATP luminescence | inhibition, % at 5.6 µM | 1.1% of 220,000 active | AID 1446;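 active = inhibition above the campaign mean plus 3 SD over all tested compounds, cut at about 24% in these data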;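 note: cytokine-independent growth of Ba/F3 cells driven by EpoR plus mutant JAK2; 0% = DMSO-treated cells and 100% = JAK inhibitor I control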
An asterisk follows results filed as active; ? = inconclusive; · = not tested or not shown.

SMILES | b-catenin transl | MT stabilize HCS | BaF3 parental | APP transl inh | IEC-6 tox | Ba/F3 V617F tox
COc1ccc(C(=O)NN(C)c2nc(C(F)(F)F)nc3ccccc23)cc1 | 158.2* | 8.0 | 95.2* | 94.8* | 95.8* | 95.5*
COc1ccc(C2C=C(c3ccc(C)c(C)c3)Nc3ncnn32)c(OC)c1OC (centres undefined) | · | 23.3* | 4.0 | · | 4.5 | -2.0
O=C(/C=C/c1ccco1)Nc1nnc(-c2ccco2)s1 | 12.5 | 8.2* | 0.8 | -35.1 | 4.5 | -3.4
Cc1ccc(CNC(=O)Cn2nnc(C(=O)Nc3cccc(C)c3C)c2N)cc1 | · | · | · | · | -0.9 | ·
O=C(C[n+]1cc(-c2ccc(F)cc2)n2c1CCC2)N1c2ccccc2Sc2ccccc21 | -0.6 | 3.1 | 6.8 | -108.7 | 1.3 | -1.0
Cc1ccc(C(=O)CSc2nnc(-c3cccnc3)n2N)cc1 | 9.2 | 30.2* | 10.9 | 2.1 | 6.1 | 1.0
CC(C)CNC(=O)c1c(F)c(F)c(F)c(F)c1F | -0.8 | 2.6 | 73.6* | -13.6 | -6.2 | 10.6
CCn1c2ccccc2c2cc(NC(=O)CSc3nnc(-c4cccc(C)c4)o3)ccc21 | · | 13.3 | 0.5 | 0.2 | 4.9 | -3.3
C[n+]1c(/C=C/c2ccc3c(c2)OCO3)ccc2ccccc21 | 3.8 | 5.3 | 33.4* | -185.0 | 3.0 | 41.3*
Cc1ccc(-c2cc(-c3ccc4c(c3)OCO4)c(C#N)c(N)n2)o1 | 2.4 | 58.9* | 2.6 | -1.7 | -4.6 | 0.6
CC1Cc2cc(S(=O)(=O)N3CCCC(C(=O)N4CCCCC4)C3)ccc2N1C(=O)C1CC1 (centres undefined) | · | · | · | · | 4.2 | ·
CCOc1ccc(NC(=NCc2ccc3c(c2)OCO3)SC2CC(=O)N(c3ccc(OCC)cc3)C2=O)cc1 (centres undefined) | 0.2 | 25.3* | 0.7 | 9.8 | 2.0 | -0.4
Cc1sc2ncnc(NCCc3ccc(S(N)(=O)=O)cc3)c2c1C | 2.8 | 2.4 | 58.0* | 8.1 | 18.1 | 50.7*
O=C(Nc1ccc(Cl)cc1)Nc1ccccc1NS(=O)(=O)c1cccs1 | -1.2 | 3.7 | 62.2* | -9.3 | -4.1 | 1.9
CCOC(=O)c1cnc(SC)nc1Oc1cccc(NS(=O)(=O)c2ccc(Cl)cc2)c1 | -2.0 | 32.5* | 11.5 | -8.2 | -0.2 | 1.9
Oc1c(N=Nc2ccccn2)ccc2ccccc12 | 6.6 | 3.2 | 4.5 | 82.2* | 12.3 | 12.3
Cc1cccc(CS(=O)(=O)Cc2ccc(C(=O)NC(C)c3ccccc3)o2)c1 (centres undefined) | · | · | · | · | -6.5 | ·
COc1ccc(-c2cnnn2-c2ccc([N+](=O)[O-])cc2)cc1 | · | · | · | · | -7.3 | ·
CCN1C(=O)C(CC(=O)Nc2ccc(OC)cc2)N(Cc2ccco2)C1=S (centres undefined) | -1.8 | 4.0 | 1.2 | -9.1 | 3.1 | 0.8
Cc1ccccc1Cn1nnc(C(=O)Nc2cccc(C)c2C)c1N | 2.3 | 5.5 | 31.9* | 13.3 | 7.1 | 25.9*
CSc1cccc(NC(=O)c2cc(S(=O)(=O)N3CCc4ccccc43)cn2C)c1 | · | · | · | · | 1.4 | ·
N#C/C(=C\c1ccc([N+](=O)[O-])o1)c1nc2ccccc2[nH]1 | 29.2 | 15.3 | 1.2 | 96.7* | 4.3 | -3.7
CCOC(=O)c1sc(NC(=O)c2cccs2)cc1C | -4.2 | 3.8 | 5.3 | -168.1 | 10.3 | 2.1
O=C(c1cc(COc2cccc(C(F)(F)F)c2)on1)N1C[C@@H]2CCC[C@H]1C2 | · | · | · | · | 3.8 | ·
O=C(Nc1cccc(NC(=O)c2ccc(-c3ccc(Br)cc3)o2)c1)c1ccccc1 | -4.0 | 17.6* | 1.6 | 25.1 | 1.8 | -0.5
SMILES | b-catenin transl | MT stabilize HCS | BaF3 parental | APP transl inh | IEC-6 tox | Ba/F3 V617F tox
Cc1nnsc1C(=O)N/N=C/c1ccc2ccccc2c1O | 4.0 | 7.1 | 4.4 | 76.3* | 0.7 | -1.8
COC(=O)c1sccc1NC(=O)c1c(C)c(-c2cccc(Cl)c2)nc2ccccc12 | -0.1 | 4.7 | 3.3 | 49.6* | -7.6 | -3.0
S=c1[nH]nc(-c2cccc3ccccc23)n1-c1cccnc1 | -1.9 | · | 50.3* | · | -2.6 | 51.8*
COc1ccccc1CNC(=O)c1ccc(NC2=NC3CS(=O)(=O)CC3S2)cc1 (centres undefined) | · | · | · | · | 6.0 | ·
O=C(C[n+]1cc(-c2ccccc2)n2c1CCC2)c1cccs1 | 0.1 | 3.1 | 39.0* | -9.6 | -9.5 | 25.6*
COc1ccc(N2CCN(C(CNC(=O)C(=O)NCC(OC)OC)c3ccco3)CC2)cc1 (centres undefined) | · | · | · | · | -3.3 | ·
CC[n+]1c(/C=C2\C=C(C)CC(C)(C)C2)sc2ccccc21 | 8.2 | 4.0 | 60.1* | 11.2 | -0.8 | 56.2*
COc1ccc(CC(=O)Nc2ccc(OC)nc2)cc1 | -1.6 | 5.3 | 5.0 | -2.2 | -3.7 | -2.7
O=C(O)COc1ccc(/C=C/c2nc3ccc([N+](=O)[O-])cc3s2)cc1 | 0.9 | · | -5.7 | · | -2.4 | -2.9
CCOC(=O)c1[nH]c(C)c(C(=O)OC(C)C(=O)Nc2ncc(Cl)cc2Cl)c1C (centres undefined) | -0.5 | 42.3* | 1.3 | 9.9 | -1.4 | -2.3
Cc1ccccc1-n1ncc2c1CC(C)(C)CC2NC(=O)CCN1CCCCC1=O (centres undefined) | · | · | · | · | -6.0 | ·
CCOC(=O)c1sc(NS(=O)(=O)c2ccccc2Cl)nc1C | -0.6 | 0.8 | 51.3* | -8.1 | 3.1 | 4.2
CC1(C)CC(=O)C(C(=S)Nc2ccc(F)cc2)=C(NCCN2CCOCC2)C1 | -0.9 | 4.1 | 5.8 | 2.9 | -1.9 | 1.7
CN1CCN(C(c2ccc(C(F)(F)F)cc2)c2ccc3cccnc3c2O)CC1 (centres undefined) | · | · | · | · | 2.2 | ·
COCc1cc(C)nc(OCC(=O)N/N=C/c2ccc(O)cc2)c1C#N | · | 2.8 | 7.1 | -8.0 | 8.7 | 5.0
CSc1cccc(-n2cc(-c3ccc4c(c3)OCO4)[nH]c2=O)c1 | 161.8* | 18.7* | 28.6* | -59.0 | 9.7 | 2.5
CN(C)CCCNc1ncc(C(F)(F)F)cc1Cl | -4.0 | 13.7* | 0.3 | 2.3 | 5.8 | -3.0
CN1/C(=C\C(=S)NC(=O)c2cccc(Br)c2)C(C)(C)c2ccccc21 | -2.6 | 6.3 | 63.6* | -10.4 | 0.9 | 58.6*
CCc1ccc2nc(N(CCCN(C)C)C(=O)c3ccc(S(=O)(=O)N4CCc5ccccc5C4)cc3)sc2c1 | · | · | · | · | -6.3 | ·
O=[N+]([O-])c1ccc(N/N=C/c2c[nH]c3ccccc23)cc1 | 1.0 | 3.9 | 31.9* | 8.2 | 11.3 | 52.2*
CCc1ccc(NC(=O)COc2ccc(F)cc2C(=O)c2cnn(-c3ccccc3)c2)cc1 | -0.2 | 20.2* | 3.4 | -49.5 | -5.7 | -1.3
COCCCN1C(=O)CS/C1=N\S(=O)(=O)c1ccccc1 | -1.5 | · | -0.5 | · | 0.3 | -3.0
COc1ccc(-c2csc(NC(=O)c3ccccc3NS(=O)(=O)c3ccc(F)c(F)c3)n2)cc1 | -3.9 | 8.0 | 102.7* | -5.7 | 57.6* | 99.7*
Cc1ccc2c(cnn2C(=O)CCC(=O)N2CCCCC2C)c1 (centres undefined) | · | · | · | · | 1.7 | ·
COCCCN=C1NN=C(c2cc(C)n(-c3ccccc3)c2C)CS1 | 0.0 | 2.9 | 4.3 | -3.7 | 1.3 | -1.0
Cc1cc(O)c(C(C)C)cc1N=Nc1ccccc1C(=O)O | -0.7 | · | -1.6 | · | -1.9 | 1.1
O=C(c1cccc([N+](=O)[O-])c1)c1ccc2[nH]c(=O)[nH]c2c1 | · | · | · | · | 5.6 | ·
c1ccc(CCNc2ncnc3ccccc23)cc1 | 3.0 | 1.9 | 67.6* | -88.7 | 21.2 | 64.9*
COc1ccccc1-n1cnc2cc(NCc3ccccc3O)ccc21 | 6.5 | · | 2.3 | · | 1.2 | 1.6
